Test results published in ChEMBL document CHEMBL2169869, “Assay and inhibition of diacylglycerol lipase activity” (Bioorg Med Chem Lett, 2012).
pIC50: −log10 of the molar value.

Experiments:
[1] = molecular target: T1, Fatty-acid amide hydrolase 1 (Rattus norvegicus, UniProt P97612); test: Inhibition of rat histidine tagged FAAH expressed in Escherichia coli by coumarin ester substrate fluorescence assay
T1 sequence (P97612 whole entry): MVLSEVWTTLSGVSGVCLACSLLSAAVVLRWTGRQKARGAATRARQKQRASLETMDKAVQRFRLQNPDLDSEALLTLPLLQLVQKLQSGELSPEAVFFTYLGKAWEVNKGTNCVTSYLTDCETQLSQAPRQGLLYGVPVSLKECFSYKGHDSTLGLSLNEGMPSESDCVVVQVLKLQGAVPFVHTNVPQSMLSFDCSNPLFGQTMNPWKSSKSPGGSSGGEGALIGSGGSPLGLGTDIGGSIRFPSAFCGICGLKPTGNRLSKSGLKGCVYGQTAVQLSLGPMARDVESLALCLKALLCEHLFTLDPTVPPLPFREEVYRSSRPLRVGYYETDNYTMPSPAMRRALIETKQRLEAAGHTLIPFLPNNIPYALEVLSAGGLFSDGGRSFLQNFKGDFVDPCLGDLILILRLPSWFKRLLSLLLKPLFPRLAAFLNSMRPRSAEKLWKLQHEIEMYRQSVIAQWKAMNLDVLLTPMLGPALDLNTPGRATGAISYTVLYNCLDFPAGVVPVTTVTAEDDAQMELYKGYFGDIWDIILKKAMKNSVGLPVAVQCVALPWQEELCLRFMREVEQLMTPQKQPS

[2] = Inhibition of porcine pancreatic lipase type 2 by FRET assay; parameters: species or system Sus scrofa
In short: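 Purified enzymes: bacterial lipoprotein lipase (0.46 μg) or porcine pancreatic lipase type II (1.0 μg, suspended in 1:9 DMSO/water). Run in 50 mM Tris pH 7.4 with 10 mM CaCl2. Substrate was the pyrene-dinitrophenyl ether lipid FRET reporter at 25 μM, with compounds screened at 10 μM. Fluorescence was read at ex 320/em 400 nm, and percent inhibition was taken at 1.5 h; n = 1 or 2.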

Row | Structure (SMILES) | pIC50 [1] | pIC50 [2]
1 | O=C(Oc1ccc([N+](=O)[O-])cc1)N1CCC(C(O)(c2ccc3c(c2)OCO3)c2ccc3c(c2)OCO3)CC1 | 6.01 | –
2 | CCCCCCCCCCC[C@@H](C[C@@H]1OC(=O)[C@H]1CCCCCC)OC(=O)[C@H](CC(C)C)NC=O [ORLISTAT] | – | > 9.00
